High-throughput results: PubChem BioAssay, several laboratories
Hits are enriched below; roughly 2.2% of the tested compounds scored in any of these assays.
DAGLB inh – DAGLB lipase inhibitors, primary screen, biochemical, fluorescence, HTS; Diacylglycerol lipase-beta (Homo sapiens), Q8NCG7; HEK293T DAGLB membrane lysate, EnzChek fluorogenic substrate; inhibition, % at 5.17 µM; actives 0.059% (n = 340,000); in the data active means inhibition above about 34%;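 further: 0% = enzyme with vehicle and 100% = wells lacking enzyme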
DNA FID counter – compounds displacing fluorescent DNA intercalator, primary screen, artefact control for HCV NS3 helicase inhibitor project, biochemical, FID fluorescence; DNA fluorescent intercalator displacement; inhibition, % at 7.9 µM; actives 0.17% (n = 290,000); AID 1845, 2009; in the data active means inhibition above about 37%;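 further: 0% = vehicle and 100% = reference compound; higher means more ethidium bromide displaced from hairpin DNA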
HCV NS3 hel inh – inhibitors of HCV NS3 helicase, primary screen, biochemical, Cy5 molecular beacon fluorescence; Hepatitis C virus NS3 helicase; NS3 helicase DNA unwinding; inhibition, % at 10.9 µM; actives 0.56% (n = 290,000); AID 1800, 2009;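 active means inhibition above the mean of all tested compounds plus 3 SD, set per campaign, cut at about 35% in these data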;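 further: 0% = DMSO wells and 100% = thioflavine S control wells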
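Assay system – hepatitis C virus NS3 helicase domain fragment enzyme · Buffer or medium – MOPS pH 6.5, MgCl2, DTT, Tween20, BSA · Reagent – Cy5/quencher beacon DNA duplex and ATP to start · Compound – single 10.9 µM dose · Timing – 1 h at 25 °C · Technique – Cy5 beacon fluorescence read at start and 1 h · Measure – % inhibition of unwinding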
GPR7 antag – GPR7 receptor antagonists, primary screen, cell-based, fluorescence, single concentration; Neuropeptides B/W receptor type 1 (Homo sapiens), P48145; GPR7-expressing cells, fluorescence antagonist assay; inhibition, % at 4.4 µM; actives 1.1% (n = 290,000); AID 1861, 2009; in the data active means inhibition above about 16%, passing the limit was not always enough;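 further: cells stimulated with the agonist NPW; 0% = agonist with vehicle and 100% = vehicle without agonist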
Target sequence (P48145 whole entry, looked up): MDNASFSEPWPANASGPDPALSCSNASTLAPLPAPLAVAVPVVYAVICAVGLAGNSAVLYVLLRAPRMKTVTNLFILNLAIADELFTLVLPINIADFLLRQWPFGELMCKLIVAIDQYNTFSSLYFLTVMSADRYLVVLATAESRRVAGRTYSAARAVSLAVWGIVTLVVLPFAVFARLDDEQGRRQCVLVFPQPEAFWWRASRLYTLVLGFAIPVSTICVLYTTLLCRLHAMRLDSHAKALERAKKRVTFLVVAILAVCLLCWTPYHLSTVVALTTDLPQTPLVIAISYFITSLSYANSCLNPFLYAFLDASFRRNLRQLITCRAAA
core dimer inh – inhibitors of HCV core protein dimerization, primary screen, biochemical, TR-FRET, high-throughput. actives 0.33% (n = 300,000). AID 1899, 2009. TR-FRET GST/Flag-core106 dimerization, 1536-well. inhibition, % at 5 µM;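 active means inhibition above the mean of all tested compounds plus 3 SD, set per screening campaign, cut at about 45% in these data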
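Assay system: GST-tagged and Flag-tagged HCV core protein residues 1-106 / Times: compound-protein-antibody incubation 4 h at 22.5 °C / Signal: time-resolved FRET, ex 340 nm, em 617 and 671 nm / Evaluation: % inhibition based on acceptor/donor emission ratio / Benchmarks: wells lacking GST-core106 and wells with excess unlabelled core106 / Repeats: singlicate, one well per compound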
GRK2 inh – compounds blocking aptamer binding on GRK2 – biochemical, human GRK2, bead flow cytometry, HTS, primary screen; inhibition of aptamer binding, % at 10 µM; Beta-adrenergic receptor kinase 1 (Homo sapiens), P25098; actives 0.59% (n = 330,000); FAM-aptamer displacement from GRK2; AID 488847, 2010;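 active means inhibition of aptamer binding above 40%, roughly 3 SD of noise, on plates passing a quality check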;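 further: median bead fluorescence of bound FAM aptamer so fluorescent compounds give negative values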
The depositor's hits bear a star; nt = not tested or not shown.

SMILES | DAGLB inh | DNA FID counter | HCV NS3 hel inh | GPR7 antag | core dimer inh | GRK2 inh
CCOC(=O)c1ccc(-c2csc(NC(=O)CN3CCC(C)CC3)n2)cc1 | 1 | -2 | -43 | -17 | -3 | 0
CCCCCn1c(CN2CCCCC2C)nc2c1c(=O)n(C)c(=O)n2C (stereo unspecified) | -2 | -9 | -10 | -1 | -8 | 0
CC(C)N(CCCNC(=O)c1ccc(CS(=O)(=O)c2c(Cl)cccc2Cl)o1)Cc1ccccc1 | -1 | 14 | -8 | -2 | 9 | 0
Cc1ccc2c(c1)c(C)cc[n+]2Cc1ccccc1 | 2 | 0 | -13 | 4 | -4 | 2
CCCN(CCC)CCCNC(=S)Nc1ccc2nc(N3CCN(C)CC3)cc(C)c2c1 | 0 | 44* | 4 | -15 | 0 | 0
COc1cc2c(C#N)c(N3CCCCC3)nc(N)c2c(N)n1 | -5 | -2 | 12 | -9 | 19 | 0
CN(c1ccc(OCC(=O)Nc2nc(-c3ccccc3)cs2)cc1)S(=O)(=O)c1ccc(F)cc1 | -4 | -9 | -10 | 21* | 30 | 0
Cc1cc(NCCCn2ccnc2)n2nc(C)c(-c3ccccc3)c2n1 | -2 | 16 | -2 | -8 | -3 | 0
CCN1CCc2c(sc(N)c2C#N)C1 | -5 | -1 | -1 | -11 | -5 | 63*
COc1cccc(CNC23CC4CC(CC(C4)C2)C3)c1OCc1ccccc1 | 4 | 35 | -41 | 39* | -2 | 0
O=C(C1CCC(Cn2c(=S)[nH]c3ccccc3c2=O)CC1)N1CCN(c2ccccc2)CC1 (stereo unspecified) | 6 | -7 | -14 | -2 | 53* | 0
N=c1c2c(-c3ccccc3)c(-c3ccccc3)n(Cc3ccccc3)c2ncn1CCCn1ccnc1 | 2 | 40* | -83 | -3 | 0 | 0
C/C=C(\C)C(=O)Nc1cccc(C2=NOC3(C2)C[C@@H](C(N)=O)N(C(=O)/C(C)=C/C)C3)c1 (stereo partly specified) | 1 | nt | nt | nt | 8 | 1
COc1ccc(NC(=O)COC(=O)CCc2ccc(S(=O)(=O)N3CCOCC3)cc2)cc1Cl | -4 | nt | nt | nt | nt | 0
Cc1cc(Cl)n2nc(C)c(-c3ccc(Cl)cc3)c2n1 | -4 | 7 | -4 | 33* | 0 | 1
COc1ccc(-c2ccc(CCC(=O)O)n2Cc2ccco2)cc1 | 3 | -22 | 18 | 5 | -1 | 0
CCOc1cc(CNC(C)(C)C)ccc1OCC(=O)Nc1cccc(C(F)(F)F)c1 | -4 | 38* | -47 | 5 | -5 | 0
O=C(Nc1nccs1)c1cc2c(s1)-c1ccccc1OC2 | 2 | 0 | 2 | 17* | -30 | 4
Cc1nc2ccc(NC(=O)c3ccc(Cl)c(NC(=O)c4cccs4)c3)cc2s1 | -7 | -12 | -5 | 1 | 48* | 1
COc1ccc(S(=O)(=O)c2c(N)n(Cc3ccco3)c3nc4ccccc4nc23)cc1 | 1 | -12 | 35 | 1 | 72* | 0
Cn1c(=O)c(Nc2ccc(O)cc2)c2c3c(cccc31)C(=O)c1ccccc1-2 | 44* | 3 | 12 | -16 | 18 | 2
CCc1ccc(-c2cc(C)no2)cc1S(=O)(=O)N1CCN(c2ccc(F)cc2)CC1 | -8 | -4 | -12 | 2 | 14 | 3
Cc1ccc(/C=c2\sc3nc(-c4ccco4)nn3c2=O)o1 | 0 | 1 | 25 | -6 | 62* | 28
CC1(C)Cc2c(C#N)c(N3CCN(C(=O)c4ccccc4)CC3)nc(-c3ccco3)c2CS1 | 7 | -25 | 23 | -5 | 87* | 0
O=C(COC(=O)c1n[nH]c2ccccc12)Nc1ccc(S(=O)(=O)N2CCCC2)cc1 | -4 | -9 | -6 | 17* | 15 | 3
SMILES | DAGLB inh | DNA FID counter | HCV NS3 hel inh | GPR7 antag | core dimer inh | GRK2 inh
CC1=C(C(=O)OCC(C)C)[C@]23C(=O)c4ccccc4[C@@]2(O1)OC(N)=C3C#N | 1 | -11 | 14 | 17* | 5 | 0
COc1cccc(OC)c1OCCCOc1ccc([N+](=O)[O-])cc1Cl | -9 | -4 | -10 | 17* | -5 | 3
O=C(Oc1ccc(Br)cc1C(=S)N1CCOCC1)c1ccc([N+](=O)[O-])cc1[N+](=O)[O-] | 1 | 3 | -11 | 15 | -2 | 2
Cc1nn(-c2ccccc2)c(NC(=O)c2cccs2)c(-c2ccccc2)c1=O | 3 | 0 | -6 | -7 | -4 | 1
C[C@H](CO)N1C[C@H](C)[C@H](CN(C)S(C)(=O)=O)Oc2c(cccc2N(C)C)C1=O | -6 | nt | nt | nt | nt | 1
CC1=NN(c2ccccc2)C(=O)/C1=C\C=C\c1ccccc1 | nt | 3 | 8 | -15 | 20 | 2
O=C(Nc1ccc(F)cc1)c1ccc(C(=O)N2CCOCC2)cc1 | 1 | nt | nt | nt | 5 | nt
O=C(Nc1cccc(-c2nnc(-c3ccco3)o2)c1)c1ccccc1 | nt | -17 | -13 | -4 | 9 | 2
Clc1ccc(CNC2CCN(Cc3ccccc3)CC2)cc1 | -3 | 32 | 4 | 20 | -14 | 3
Cc1cccc(C(=O)NNC(=O)c2ccccc2C)c1 | 3 | -3 | 5 | -10 | -10 | 1
CC(/C=N/n1c(-c2ccc(Cl)cc2)n[nH]c1=S)=C\c1ccco1 | -2 | -8 | 19 | -2 | 41 | 0
O=C(COc1ccccc1Cl)c1ccc[nH]1 | -2 | -1 | 3 | -11 | 67* | 3
CSc1nc(-c2cccs2)c(C#N)c(=O)[nH]1 | 7 | -5 | 1 | -9 | 10 | 1
CC(=O)c1ccc(OCCCC(=O)Nc2cccc(S(=O)(=O)N3CCCCCC3)c2)cc1 | 0 | nt | nt | nt | nt | 0
COc1ccc(CN(C)C(=O)c2cc(S(=O)(=O)N3CCOCC3)ccc2N2CCCC2)cc1 | -3 | nt | nt | nt | 3 | 2
Cc1ccc2oc(-c3cccc(NC(=S)NC(=O)c4cccs4)c3)nc2c1 | -3 | -1 | 3 | 1 | -1 | 4
O=C(Nc1cccnc1Cl)c1ccc(=O)oc1 | 4 | 0 | 15 | -7 | 4 | 22
O=C(COC(=O)c1cccnc1Cl)Nc1cc(S(=O)(=O)N2CCCCCC2)ccc1Cl | -2 | nt | nt | nt | nt | nt
c1ccc(-c2ccccc2OCCOCCN2CCc3ccccc3C2)cc1 | -8 | 22 | -57 | 16* | -5 | 0
CCOC(=O)c1ccc(N2C(=O)C3CC=CCC3C2=O)cc1 (stereo unspecified) | -2 | -6 | 3 | 2 | -2 | 5
CCCCOc1ccccc1C1CC(=O)NC2=C1C(=O)CCC2 (stereo unspecified) | 0 | -12 | -8 | 20* | 2 | 0
